Calls of active or inactive are those of the source. No cut-off for these calls is given here.
Key:
Assay type in all cases: cell-based
[1] = biological target: T1, Transient receptor potential cation channel subfamily A member 1 (Homo sapiens, UniProt O75762); assay: Agonist activity at human TRPA1 expressed in HEK293 cells assessed as increase in calcium influx by Fluo-4-AM dye based fluorescence assay; conditions: read-out: EC50
In short: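 Stably transfected hTRPA1- or hTRPM8-HEK293 cells on poly-D-lysine plates for 48 h, loaded with Fluo-4AM (2 µM, 45 min, dark, room temperature), in isotonic HEPES buffer pH 7.4. FlexStation 240 s run: 20 s baseline, compound added, calcimycin added at 180 s. ΔRFU expressed as % calcimycin, DMSO-subtracted. Screening N = 3. Dose-response curves fitted for logEC50 (N = 3 in duplicate or triplicate).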

[2] = biological target: T1, Transient receptor potential cation channel subfamily A member 1; assay: Agonist activity at human TRPA1 expressed in HEK293 cells assessed as increase in calcium influx by Fluo-3/acetoxymethyl ester dye based FLIPR analysis
[3] = tested on: Transient receptor potential cation channel subfamily A member 1 (Homo sapiens), O75762 [C621A]; assay: Agonist activity at human TRPA1 […] mutant expressed in HEK293 cells assessed as Ca2+ influx at 1 uM by fluorescence assay
[4] = tested on: Transient receptor potential cation channel subfamily A member 1 (Homo sapiens), O75762 [F909A]; assay: Agonist activity at human TRPA1 Phe909Ala mutant expressed in HEK293 cells assessed as Ca2+ influx at 1 uM by fluorescence assay
In short: (§1)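 HEK293 cells stably expressing hTRPA1 point mutants (C621A, F909A or F944A), single-cell cloned under G418 selection. Cells plated on poly-D-lysine for 48 h, loaded with Fluo-4AM 2 µM for 45 min at room temperature. FlexStation read (ex 485/em 538 nm): 20 s baseline, compound added, calcimycin added at 180 s. Response expressed as % calcimycin from ΔRFU, vehicle-subtracted, and compared with wild-type hTRPA1 cells.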

[5] = biological target: T1, Transient receptor potential cation channel subfamily A member 1; assay: Agonist activity at human TRPA1 expressed in HEK293 cells assessed as increase in calcium influx by FLIPR analysis
In short: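 Stably transfected hTRPA1-HEK293 cells plated on poly-D-lysine at 12500 cells per well, grown 48 h, loaded with 2 µM Fluo-4AM for 45 min in the dark at room temperature. Assayed in isotonic HEPES buffer (pH 7.4) on a plate reader, ex 485/em 538 nm. Compound added at 20 s, calcimycin at 180 s. ΔRFU taken as % calcimycin after DMSO subtraction. Three independent experiments.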

[6] = biological target: Transient receptor potential cation channel subfamily A member 1 (Mus musculus, UniProt Q8BLA8); assay: Agonist activity at mouse TRPA1 expressed in CHO cells assessed as increase in calcium influx by Fluo-3 based FLIPR analysis
[7] = tested on: Transient receptor potential cation channel subfamily A member 1 (Homo sapiens), O75762 [F909A]; assay: Agonist activity at human TRPA1 Phe909Ala mutant expressed in HEK293 cells assessed as Ca2+ influx at 30 uM by fluorescence assay; in short: as §1
[8] = biological target: T1, Transient receptor potential cation channel subfamily A member 1; assay: Agonist activity at human TRPA1 expressed in HEK293 assessed as increase in calcium influx by […]
[9] = tested on: Transient receptor potential cation channel subfamily A member 1 (Homo sapiens), O75762 [F909A]; assay: Agonist activity at human TRPA1 Phe909Ala mutant expressed in HEK293 cells assessed as Ca2+ influx at 100 uM by fluorescence assay
In short: (§2)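 HEK293 cells stably expressing hTRPA1 point mutants, made by FuGENE 6 transfection, G418 (0.5 mg ml-1) selection and single-cell cloning, grown in DMEM with 25 mM HEPES, 10% FBS and geneticin. Ca2+ influx was read by Fluo dye fluorescence at room temperature, with calcimycin added at the end. Response was ΔRFU as % of calcimycin, with the DMSO vehicle subtracted.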

[10] = tested on: Transient receptor potential cation channel subfamily A member 1 (Homo sapiens), O75762 [F944A]; assay: Agonist activity at human TRPA1 Phe944Ala mutant expressed in HEK293 cells assessed as Ca2+ influx at 100 uM by fluorescence assay; in short: as §2
[11] = biological target: T1, Transient receptor potential cation channel subfamily A member 1; assay: Agonist activity at human TRPA1 expressed in CHO cells assessed as increase in calcium influx by Fluo-4-AM dye based fluorescence assay
[12] = tested on: Transient receptor potential cation channel subfamily A member 1 (Homo sapiens), O75762 [C621A]; assay: Agonist activity at human TRPA1 […] mutant expressed in HEK293 cells assessed as Ca2+ influx […] by fluorescence assay; in short: as §1
[13] = tested on: Transient receptor potential cation channel subfamily A member 1 (Homo sapiens), O75762 [F909A]; assay: Agonist activity at human TRPA1 Phe909Ala mutant expressed in HEK293 cells assessed as Ca2+ influx […] fluorescence assay; in short: as §1
[14] = tested on: Transient receptor potential cation channel subfamily A member 1 (Homo sapiens), O75762 [F944A]; assay: Agonist activity at human TRPA1 Phe944Ala mutant expressed in HEK293 cells assessed as Ca2+ influx […] by fluorescence assay; in short: as §1
[15] = biological target: T1, Transient receptor potential cation channel subfamily A member 1; assay: Agonist activity at human TRPA1 expressed in HEK293 cells assessed as increase in calcium influx by Calcium-5 dye based fluorescence assay
[16] = tested on: Transient receptor potential cation channel subfamily A member 1 (Homo sapiens), O75762 [F944A]; assay: Agonist activity at human TRPA1 Phe944Ala mutant expressed in HEK293 cells assessed as Ca2+ influx at 30 uM by fluorescence assay; in short: as §1

T1 sequence (O75762 whole entry): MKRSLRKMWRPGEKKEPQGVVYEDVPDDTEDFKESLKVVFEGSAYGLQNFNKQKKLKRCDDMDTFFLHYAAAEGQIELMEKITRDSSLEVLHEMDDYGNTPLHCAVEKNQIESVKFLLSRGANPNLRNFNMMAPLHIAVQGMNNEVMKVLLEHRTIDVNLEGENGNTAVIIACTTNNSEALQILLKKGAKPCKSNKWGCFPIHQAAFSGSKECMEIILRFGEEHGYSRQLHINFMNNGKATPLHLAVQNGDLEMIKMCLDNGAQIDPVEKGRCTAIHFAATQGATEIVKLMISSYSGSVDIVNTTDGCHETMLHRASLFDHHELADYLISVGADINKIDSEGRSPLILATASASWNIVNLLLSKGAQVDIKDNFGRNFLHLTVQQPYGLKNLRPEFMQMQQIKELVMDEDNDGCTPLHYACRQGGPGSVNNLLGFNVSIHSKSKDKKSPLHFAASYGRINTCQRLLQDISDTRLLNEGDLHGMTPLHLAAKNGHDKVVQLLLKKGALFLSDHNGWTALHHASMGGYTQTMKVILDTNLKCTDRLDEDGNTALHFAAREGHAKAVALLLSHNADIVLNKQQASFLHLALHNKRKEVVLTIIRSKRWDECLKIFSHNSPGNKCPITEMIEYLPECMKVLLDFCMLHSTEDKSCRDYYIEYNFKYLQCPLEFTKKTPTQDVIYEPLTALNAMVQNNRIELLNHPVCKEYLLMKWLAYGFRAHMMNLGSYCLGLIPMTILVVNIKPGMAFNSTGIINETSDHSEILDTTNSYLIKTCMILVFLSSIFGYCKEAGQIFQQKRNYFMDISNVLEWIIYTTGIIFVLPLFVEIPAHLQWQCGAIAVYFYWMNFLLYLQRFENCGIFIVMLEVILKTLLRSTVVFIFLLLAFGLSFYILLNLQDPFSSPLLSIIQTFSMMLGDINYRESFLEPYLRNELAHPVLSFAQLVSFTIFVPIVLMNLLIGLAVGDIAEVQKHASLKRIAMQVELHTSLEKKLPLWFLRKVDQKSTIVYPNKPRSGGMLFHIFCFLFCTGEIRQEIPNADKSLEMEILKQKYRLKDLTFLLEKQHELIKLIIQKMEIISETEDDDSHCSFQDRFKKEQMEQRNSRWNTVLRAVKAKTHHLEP
Chain of Transient receptor potential cation channel subfamily A member 1 (Homo sapiens), O75762 [C621A] (O75762 whole entry C621A): as the sequence (O75762 whole entry) above, with C621A counted along it
Chain of Transient receptor potential cation channel subfamily A member 1 (Homo sapiens), O75762 [F944A] (O75762 whole entry F944A): as the sequence (O75762 whole entry) above, with F944A counted along it
Chain of Transient receptor potential cation channel subfamily A member 1 (Homo sapiens), O75762 [F909A] (O75762 whole entry F909A): as the sequence (O75762 whole entry) above, with F909A counted along it
Chain of Transient receptor potential cation channel subfamily A member 1 (Mus musculus, UniProt Q8BLA8) (Q8BLA8 whole entry): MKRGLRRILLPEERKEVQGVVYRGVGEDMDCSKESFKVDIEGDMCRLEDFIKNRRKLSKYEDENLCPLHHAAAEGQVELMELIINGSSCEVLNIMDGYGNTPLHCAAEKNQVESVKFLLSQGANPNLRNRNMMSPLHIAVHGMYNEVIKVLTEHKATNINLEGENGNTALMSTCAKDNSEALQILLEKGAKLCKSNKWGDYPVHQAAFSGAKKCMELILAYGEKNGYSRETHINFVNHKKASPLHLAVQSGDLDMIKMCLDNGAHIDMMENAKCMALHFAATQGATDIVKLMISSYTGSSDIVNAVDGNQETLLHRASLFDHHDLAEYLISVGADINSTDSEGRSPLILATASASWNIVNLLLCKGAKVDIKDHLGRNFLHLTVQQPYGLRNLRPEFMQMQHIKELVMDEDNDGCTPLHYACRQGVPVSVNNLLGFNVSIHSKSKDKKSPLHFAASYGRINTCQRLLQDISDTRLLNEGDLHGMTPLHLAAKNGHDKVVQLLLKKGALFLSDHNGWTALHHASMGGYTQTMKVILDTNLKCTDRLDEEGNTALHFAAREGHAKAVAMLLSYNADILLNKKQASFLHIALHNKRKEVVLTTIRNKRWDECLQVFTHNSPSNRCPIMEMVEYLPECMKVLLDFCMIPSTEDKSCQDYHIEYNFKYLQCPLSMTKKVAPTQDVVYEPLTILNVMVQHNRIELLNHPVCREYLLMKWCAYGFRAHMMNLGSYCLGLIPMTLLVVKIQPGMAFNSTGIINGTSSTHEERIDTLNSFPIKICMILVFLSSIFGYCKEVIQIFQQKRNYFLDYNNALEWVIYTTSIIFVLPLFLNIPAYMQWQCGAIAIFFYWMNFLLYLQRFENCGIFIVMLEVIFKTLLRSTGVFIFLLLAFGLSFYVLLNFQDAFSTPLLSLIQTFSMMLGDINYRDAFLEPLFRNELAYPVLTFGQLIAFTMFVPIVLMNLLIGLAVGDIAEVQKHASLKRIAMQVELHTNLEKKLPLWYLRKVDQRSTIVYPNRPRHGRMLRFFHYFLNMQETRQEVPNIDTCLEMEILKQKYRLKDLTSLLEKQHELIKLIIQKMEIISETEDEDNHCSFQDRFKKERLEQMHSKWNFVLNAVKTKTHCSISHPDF

In the case of `CC(C)=CCC/C(C)=C/CC/C(C)=C/CSc1ccccc1C(=O)O` [SALIRASIB], the EC50 [1] is reported as 0.8 µM, the EC50 [2] is reported as 7 µM and the Activity [3] is reported as “inactive”. For the same compound, the Activity [4] was “Active”.

`O=C(O)c1cc([N+](=O)[O-])ccc1NCCCc1ccccc1` [5-NITRO-2-PHENYLPROPYLAMINOBENZOIC ACID [NPPB]] was tested, and the EC50 [1] was 0.6 µM, the EC50 [5] was 0.32 µM and the Activity [3] was “inactive”. For the same compound, the Activity [4] was “Active”.

In the case of `O=C/C=C/c1ccccc1`, the EC50 [1] is reported as 9 µM, the EC50 [6] is reported as 61 µM and the Activity [7] is reported as “Active”.

In the case of `C=CCc1ccc(O)c(OC)c1` [EUGENOL], the EC50 [1] is reported as 168 µM, the EC50 [8] is reported as 261 µM and the Activity [9] is reported as “Active”. For the same compound, the Activity [10] was “inactive”.

With `CCCN(CCC)S(=O)(=O)c1ccc(C(=O)O)cc1` [PROBENECID] the EC50 [11] was 4200 µM, the Activity [12] was “inactive” and the Activity [13] was “Active”. For the same compound, the Activity [14] was “inactive”.

With `CC(Cc1ccc(O)c(O)c1)C(C)Cc1ccc(O)c(O)c1` (stereo not drawn) [NORDIHYDROGUAIARETIC ACID] the EC50 [1] was 35 µM, the EC50 [15] was 4.9 µM and the Activity [7] was “Active”. For the same compound, the Activity [16] was “inactive”.
